Reference: ChEMBL document CHEMBL3994612, “Novel 4-(4-substituted amidobenzyl)furan-2(5H)-one derivatives as topoisomerase I inhibitors” (Eur J Med Chem, 2017)
Calls of active or inactive are those of the source. No cut-off for these calls is given here.

Legend:
[1] = target: T1, DNA topoisomerase 1 (Homo sapiens) (UniProt P11387); assay: Inhibition of recombinant human topoisomerase-1 assessed as DNA insertion by measuring drug-DNA-enzyme ternary complex formation up to 100 uM using supercoiled pBR322 DNA substrate after 30 mins by ethidium bromide staining based agarose gel electrophoresis
T1 sequence (whole entry): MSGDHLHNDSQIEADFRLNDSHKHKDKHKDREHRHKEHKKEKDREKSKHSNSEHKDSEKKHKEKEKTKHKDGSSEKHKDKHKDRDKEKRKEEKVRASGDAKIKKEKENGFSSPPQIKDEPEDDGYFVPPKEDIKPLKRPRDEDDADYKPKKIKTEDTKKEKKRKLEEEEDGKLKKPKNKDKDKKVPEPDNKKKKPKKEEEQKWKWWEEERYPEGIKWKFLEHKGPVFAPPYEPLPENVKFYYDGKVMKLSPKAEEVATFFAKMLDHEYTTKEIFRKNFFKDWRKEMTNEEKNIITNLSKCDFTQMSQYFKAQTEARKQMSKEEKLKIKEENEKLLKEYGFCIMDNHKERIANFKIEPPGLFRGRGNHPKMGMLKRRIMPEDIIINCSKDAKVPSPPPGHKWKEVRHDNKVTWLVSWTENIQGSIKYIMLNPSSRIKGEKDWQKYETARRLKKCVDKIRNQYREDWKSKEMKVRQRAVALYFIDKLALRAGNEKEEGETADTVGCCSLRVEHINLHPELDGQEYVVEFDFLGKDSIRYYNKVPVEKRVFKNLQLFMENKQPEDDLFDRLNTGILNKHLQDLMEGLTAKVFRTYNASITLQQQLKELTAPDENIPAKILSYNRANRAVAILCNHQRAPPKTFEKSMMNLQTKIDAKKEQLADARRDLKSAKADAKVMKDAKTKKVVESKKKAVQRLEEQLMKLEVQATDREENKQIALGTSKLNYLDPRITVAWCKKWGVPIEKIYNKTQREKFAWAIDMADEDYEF
In short: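 Supercoiled pBR322 DNA (0.1 µg) in Topo I buffer (50 mM Tris-HCl pH 7.5, 10 mM MgCl2, 50 mM KCl, 0.1 mM EDTA, 0.5 mM DTT, BSA) pre-incubated with compound 10 min at 25 °C. Excess Topo I (4 units) then added, 30 min at 37 °C. Read-out: 1% agarose/TAE electrophoresis, EB staining, UV imaging. Ethidium bromide positive control; camptothecin negative control.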

A549 = assay: Cytotoxicity against human A549 cells assessed as reduction in cell viability after 48 hrs by MTT assay; format: functional, cell-based; conditions: A549, 48 h
In short: (§1)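 MCF-7, HeLa and A549 cells seeded at 3.5 × 10^3 per well in medium with 10% FBS and left overnight. Medium then replaced with fresh medium holding a range of compound concentrations for 48 h. MTT (5 mg/mL) added, 4 h at 37 °C. Formazan dissolved in DMSO, absorbance read at 570 nm. Triplicate wells per dose; IC50 derived.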

MCF7 = assay: Cytotoxicity against human MCF7 cells assessed as reduction in cell viability after 48 hrs by MTT assay; format: functional, cell-based; conditions: MCF7, 48 h; in short: as §1
HeLa = assay: Cytotoxicity against human HeLa cells assessed as reduction in cell viability after 48 hrs by MTT assay; format: functional, cell-based; in short: as §1
[2] = target: T1, DNA topoisomerase 1 (Homo sapiens); assay: Inhibition of recombinant human topoisomerase-1 assessed as reduction in relaxation of supercoiled pBR322 DNA substrate at 100 uM after 30 mins by ethidium bromide staining based agarose gel electrophoresis relative to control
In short: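 pBR322 DNA (0.1 µg) and recombinant human Topo I (0.2 units) incubated ± compound 30 min at 37 °C in supplier's Topo I buffer; compounds from DMSO stocks. Stopped with bromophenol blue/xylene cyanol/glycerol dye. Read-out: 1% agarose in 1× TAE, 100 V for 30 min, EB stain (0.5 µg/mL). Percent inhibition from gray-scale band analysis; camptothecin positive control.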

[3] = target: T1, DNA topoisomerase 1 (Homo sapiens); assay: Inhibition of recombinant human topoisomerase-1 assessed as DNA insertion by measuring drug-DNA-enzyme ternary complex formation up to 25 uM using supercoiled pBR322 DNA substrate after 30 mins by ethidium bromide staining based agarose gel electrophoresis
In short: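 Supercoiled pBR322 DNA (0.1 µg) preincubated with compound 10 min at 25 °C, then excess Topo I (4 units) added, 30 min at 37 °C in 20 µL Tris-HCl pH 7.5 buffer with MgCl2, KCl, EDTA, DTT, BSA. Run on 1% agarose in TAE 40 min, EB post-stained, UV-imaged. Unwinding read as supercoiled retained versus relaxed.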

[4] = target: T1, DNA topoisomerase 1 (Homo sapiens); assay: Inhibition of recombinant human topoisomerase-1 assessed as interference in DNA binding to enzyme by measuring reduction in enzyme-DNA complex using supercoiled pBR322 DNA substrate preincubated for 20 mins followed by substrate addition measured after 3 mins by electrophoretic mobility shift assay
[5] = target: T1, DNA topoisomerase 1 (Homo sapiens); assay: Poison activity at recombinant human topoisomerase-1 assessed as stabilization of DNA-enzyme cleavage complex by measuring increase in linear DNA using supercoiled pBR322 DNA substrate after 30 mins by ethidium bromide staining based agarose gel electrophoresis

Structure (SMILES)	inhibition [1]	IC50 (A549) [µM]	IC50 (MCF7) [µM]	IC50 (HeLa) [µM]	inhibition [2] [%]	inhibition [3]	inhibition [4]	Activity [5]
C=C1OC(=O)C=C1Cc1ccc(NC(=O)Cc2cccc(C(F)(F)F)c2)cc1	inactive	6.69	6.15	8.63	41.9			
C=C1OC(=O)C=C1Cc1ccc(NC(=O)/C=C/c2ccccc2)cc1	inactive	14.8	9.49	7.34	48.6			
C=C1OC(=O)C=C1Cc1ccc(NC(=O)Cc2ccccc2)cc1	inactive	39	> 50	> 50	28.5			
C=C1OC(=O)C=C1Cc1ccc(NC(=O)Cc2ccccc2C(F)(F)F)cc1	inactive	37.5	48.7	37.5	32.3			
C=C1OC(=O)C=C1Cc1ccc(NC(=O)Cc2ccccc2Cl)cc1	inactive	48.8	40.9	42.6	21.3			
C=C1OC(=O)C=C1Cc1ccc(NC(=O)Cc2ccccc2F)cc1	inactive	32	48.3	40.5	32.8			
C=C1OC(=O)C=C1Cc1ccc(NC(=O)Cc2cccc(Cl)c2)cc1	inactive	41	42.9	45.8	22.5			
O=C(Cc1cccc(C(F)(F)F)c1)Nc1ccc(CC2=CC(=O)OC2)cc1		> 50	40.1	44	12.3			
CC[C@@]1(O)C(=O)OCc2c1cc1n(c2=O)Cc2cc3ccccc3nc2-1 [CAMPTOTHECIN]		0.24	71.3	60				
O=C(/C=C/c1cccc(F)c1)Nc1ccc(CC2=CC(=O)OC2)cc1		> 50	39	49	13.1			
Cc1ccc(CC(=O)Nc2ccc(CC3=CC(=O)OC3)cc2)cc1		41.4	49.2	> 50	19.4			
C=C1OC(=O)C=C1Cc1ccc(NC(=O)/C=C/c2cccc(F)c2)cc1	inactive	35.2	39	30.2	34.5			
O=C(Cc1ccc(C(F)(F)F)cc1)Nc1ccc(CC2=CC(=O)OC2)cc1		45.8	46.4	48.8	11			
C=C1OC(=O)C=C1Cc1ccc(NC(=O)Cc2ccc(Cl)cc2)cc1	inactive	37.6	37.4	35.5	30.3			
O=C(/C=C/c1ccc(F)cc1)Nc1ccc(CC2=CC(=O)OC2)cc1		41.8	47.9	> 50	12.1			
CC[n+]1c(-c2ccccc2)c2cc(N)ccc2c2ccc(N)cc21						Active		
C=C1OC(=O)C=C1Cc1ccc(NC(=O)Cc2ccc(C)cc2)cc1	inactive	7.79	3.94	7.12	47.9			
C=C1OC(=O)C=C1Cc1ccc(NC(=O)Cc2ccc(C(F)(F)F)cc2)cc1	inactive	42.9	39.8	39.7	34.9			
O=C(Cc1ccccc1C(F)(F)F)Nc1ccc(CC2=CC(=O)OC2)cc1		48.9	43.8	44.6	20.3			
C=C1OC(=O)C=C1Cc1ccc(NC(=O)Cc2ccc(F)cc2)cc1	inactive	22.8	16	16.2	43.3			
O=C(/C=C/c1ccccc1F)Nc1ccc(CC2=CC(=O)OC2)cc1		40	> 50	45.8	11.7			
C=C1OC(=O)C=C1Cc1ccc(NC(=O)c2ccccc2)cc1	inactive	49.8	> 50	48.3	28.7			
C=C1OC(=O)C=C1Cc1ccc(NC(=O)/C=C/c2ccccc2F)cc1	inactive	7.41	13.8	6.93	44.6			
C=C1OC(=O)C=C1Cc1ccc(NC(=O)/C=C/c2ccc(F)cc2)cc1	inactive	3.46	4.43	2.77	94		Dose-dependent effect	Dose-dependent effect
